Screening results: PubChem, Sanford-Burnham Center for Chemical Genomics
The list is not random: actives were taken first. Their share in the collection is about 1.6%.
FLuc stim CS – firefly luciferase counter-screen for stimulation assays; P08659; ATPlite luciferase biochemical, luminescence, 10 min; 0 = ATP-free wells, 1 = DMSO control; activation factor at 10 µM; 200,000 tested, under 10 active; AID 1027;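 active = luciferase activation factor, scaled between plate controls, of at least 2 with compound at 10 µM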
Target sequence (P08659 whole entry, looked up): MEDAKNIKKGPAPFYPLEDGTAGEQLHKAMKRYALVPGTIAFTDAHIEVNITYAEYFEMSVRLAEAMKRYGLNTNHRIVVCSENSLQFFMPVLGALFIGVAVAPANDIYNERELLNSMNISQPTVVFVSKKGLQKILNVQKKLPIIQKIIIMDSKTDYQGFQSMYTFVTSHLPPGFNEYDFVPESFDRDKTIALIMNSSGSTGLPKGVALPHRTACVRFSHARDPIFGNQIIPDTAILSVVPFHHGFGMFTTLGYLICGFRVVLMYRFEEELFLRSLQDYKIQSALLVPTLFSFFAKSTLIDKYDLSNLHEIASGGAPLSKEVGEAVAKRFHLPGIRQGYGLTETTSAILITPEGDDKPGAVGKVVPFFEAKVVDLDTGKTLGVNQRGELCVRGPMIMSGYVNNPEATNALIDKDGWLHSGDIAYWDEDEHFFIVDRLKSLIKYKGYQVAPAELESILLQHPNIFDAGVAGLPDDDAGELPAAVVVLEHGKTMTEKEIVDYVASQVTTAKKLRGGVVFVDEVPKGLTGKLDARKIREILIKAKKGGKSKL
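Assay system – cell-free luciferase reagent · Medium – PBS-based ATP solution · Dosing – test compounds dosed from 2 mM stocks in 100% DMSO · Timing – 10 min, room temperature · Technique – light output (luminescence) · Measure – luminescence gain marking luciferase activators · Controls – No-ATP low control, compound-free enzyme-plus-ATP high control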
FLuc inhib CS – counter-screen for luciferase assay inhibitors: firefly luciferase inhibition; inhibition, % at 10 µM; P08659; ATPLite firefly luciferase biochemical luminescence, 10 min; 200,000 compounds, 1.5% hits;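 active = inhibition above about 50% when tested at 10 µM, limit read from the data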
C8 TRAIL sens – caspase-8 TRAIL sensitization. NB7+C8 cells + TRAIL, ATPlite viability luminescence. inhibition (viability loss, TRAIL sensitization), % at 10 µM. 360,000 compounds, 1% hits. AID 624354;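 active = compounds causing at least 50% loss of cell viability in the single-dose screen, relative to plate controls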
PPC-1+TRAIL kill – PPC-1 cancer cell killing with TRAIL present | cell killing (% activity), % at 4 µM or 5 µM | AID 1443 | PPC-1 cells + TRAIL, ATPLite viability luminescence | 220,000 compounds, 0.41% hits;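 active = cell killing above 50% in the first pass at 4 µM, then a duplicate retest at 5 µM averaging 50% or more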;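 note: plate controls were cells with TRAIL plus DMSO for no effect and medium-only wells lacking cells for full effect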
The depositor's hits bear a star; . = no result shown.

SMILES | FLuc stim CS | FLuc inhib CS | C8 TRAIL sens | PPC-1+TRAIL kill
CCOC(=O)c1ccc(NC(=O)c2nc[nH]c2C(=O)NCCNC(=O)c2[nH]cnc2C(=O)Nc2ccc(C(=O)OCC)cc2)cc1 | . | . | 92* | .
O=C(Nc1ccc(N2CCN(C(=O)c3ccccc3)CC2)cc1)c1cc2ccccc2o1 | 1.1 | -8 | 52* | -2
Oc1c(N=Nc2ccc(F)cc2)ccc2ccccc12 | . | . | 53* | .
Cc1ccc(O)c(N/C=C/C(=O)c2ccc(F)cc2)c1 | . | . | 60* | .
CC(C)c1ccc(Nc2nc(CC(=O)O)cs2)cc1 | 0.3 | 71* | 25 | -2
Cc1ccc(NC(=S)c2nc3ccccc3[nH]2)cc1 | 0.2 | 83* | 77* | 45
Cc1cc(NC(=O)CSc2nnc(C3CC3)n2Cc2ccccc2)no1 | 1.1 | -7 | -7 | 7
Fc1ccc2nc(N3CCOCC3)sc2c1 | 0.9 | 7 | 3 | -3
CN1CCN(c2ccc(-c3cccc(NC(=O)COc4ccc(Cl)cc4)c3)nn2)CC1 | . | . | 62* | .
N/C(=N/OC(=O)c1cccc([N+](=O)[O-])c1)c1cccc([N+](=O)[O-])c1 | 1 | -1 | -17 | 36
CS(=O)(=O)Nc1cccc(NC(=O)C2Cc3c(-c4ccco4)ccnc3O2)c1 (configuration not stated) | . | . | 53* | .
CCN1CCN(c2ccc(S(=O)(=O)N3CCCCC3)cc2NC(=O)c2ccc([N+](=O)[O-])o2)CC1 | . | . | 55* | .
COc1ccc(C)cc1S(=O)(=O)N(C)CC(N)=O | 1 | -1 | 0 | -1
Cn1c(=O)c2cn(-c3ccc4c(c3)OCCO4)cc2n(C)c1=O | 0.9 | 7 | -20 | 36
COc1cccc2oc3cc(C#CC4(O)CCCCC4)ccc3c(=O)c12 | . | . | 72* | .
CCOC(=O)CSc1nc2sccc2c(=O)[nH]1 | 1 | -5 | 4 | 15
CCC(=O)N1CCc2cc(OC)c(OC)cc2C1COc1ccc(OC)cc1 (configuration not stated) | 1 | -1 | -8 | 22
CCOc1ccc(N2C(=O)/C(=C/c3ccccn3)SC2=S)cc1 | . | . | . | -28
COc1cccc2cc(-c3ccccc3)c(=O)oc12 | 0.4 | 60* | 29 | 25
Cc1ccc(Nc2nc(N)nc(CN3CCCCCC3)n2)c(C)c1 | 1.1 | -8 | -1 | 5
CCOc1ccc(/C=C/C(=O)c2c(O)c3ccccc3oc2=O)cc1 | 0.3 | 67* | 22 | 16
O=c1[nH]c2ccccc2cc1CN(c1ccccc1)S(=O)(=O)c1ccccc1 | 1 | -2 | 4 | 6
CCN(CC)C(=O)c1csc([C@H]2C[C@H](O)[C@@H](CO)O2)n1 | . | . | -15 | .
CCOC(=O)N1CCN(C(=O)CSCC(=O)Nc2nc(-c3ccc(-c4ccccc4)cc3)cs2)CC1 | 1 | 4 | 62* | 24
Nc1[nH]c(N=NC(=O)c2ccc(Cl)cc2)c2ccccc12 | 0.5 | 48 | 24 | 17
SMILES | FLuc stim CS | FLuc inhib CS | C8 TRAIL sens | PPC-1+TRAIL kill
Cc1cc(C)n(-c2ccc(Cl)c(C(=O)OCC(N)=O)n2)n1 | 1 | -3 | 6 | -10
Cc1cc2c(cc1C)C(c1ccccc1Br)CC(=O)N2 (configuration not stated) | 1 | 1 | -8 | 54*
Cc1cccc(/C=C2/Sc3ccc(C(=O)NCCN4CCCC4)cc3NC2=O)c1 | . | . | 22 | .
O=C(O)COc1ccccc1/C=N/NC(=O)CSc1nnc(-c2ccc(Cl)cc2)n1C1CCCCC1 | . | . | -7 | -4
COC(=O)c1c(NC(=O)c2nc3ccccc3s2)sc2c1CC(C)(C)NC2(C)C | 1.1 | -7 | 86* | 19
COc1ccc(OCC(=O)N/N=C(\C)c2ccc(-n3ccnc3)cc2)cc1 | 0.4 | 57* | -5 | 38
COCCNS(=O)(=O)c1ccccc1 | 1.1 | -8 | -6 | -9
CCc1ccc(C(=O)Nc2cc(C)ccc2F)s1 | 0.8 | 16 | 53* | 10
Cc1ccccc1Nc1cc2ccccc2c(=O)[nH]1 | 1 | -1 | 88* | 21
Cc1nc(N2CCC(C)CC2)c2c(C)c(C(=O)Nc3ccccc3C(F)(F)F)sc2n1 | 1 | -1 | -1 | 7
COc1ccc2c(c1)CC/C2=N\OC(=O)c1ccccc1C | 0.3 | 75* | 40 | 10
CCOc1ccc(NC(=O)CSc2nc3ccccc3nc2N2CCCC2)cc1 | . | . | 2 | .
COc1ccc(/C=N/N2C(=O)c3ccccc3C2=O)cc1 | 0.3 | 74* | -8 | 1
Fc1ccc(-c2cn3ccccc3n2)cc1 | . | . | 28 | .
Cc1ccccc1-c1nnc(-c2cccc3ccccc23)o1 | . | . | 51* | .
Cc1ccnc(NS(=O)(=O)c2ccc(NC(=O)c3cc(-c4ccc(Br)cc4)nc4ccccc34)cc2)n1 | 1 | -1 | -6 | 12
CC(C)(C)c1ccc2c(c1)C(=O)c1ccccc1C2=O | 0.3 | 72* | 56* | 24
Cc1ccc2oc(/N=C(\N)NC(=O)C3CC3)nc2c1 | . | . | 50* | 29
CCOc1ccc(NC(=O)Nc2ccccc2C(N)=O)cc1 | 0.1 | 93* | 1 | -11
O=C(Nc1ccccn1)c1onc2c1CCCC2 | 0.1 | 87* | 77* | 67*
CN(C)c1cc(O)c(C(=S)Nc2ccccc2)c(N(C)C)c1 | 1 | 2 | -9 | 8
COc1ccc(NC(=O)c2ccc3c(c2)OCO3)cc1Cl | 0.4 | 61* | 35 | 41
O=C1C=CC(=Nc2ccc3c(c2)C(=O)c2ccccc2-3)O1 | . | . | 9 | .
O=C(COC(=O)c1cc(=O)[nH]c2ccccc12)Nc1ccc(Cl)c(S(=O)(=O)N2CCOCC2)c1 | . | . | -3 | .
O=C(CCCC(=O)N(CC(=O)NC1CCCCC1)Cc1ccco1)Nc1ccccn1 | 1.1 | -8 | -15 | 2
SMILES | FLuc stim CS | FLuc inhib CS | C8 TRAIL sens | PPC-1+TRAIL kill
Cn1c(SCc2c(F)cccc2Cl)nc2c(c1=O)SCC2 | 1 | -4 | 17 | 1
N#Cc1cccc(OCC(=O)NC(=O)NCc2ccccc2)c1 | 1 | 0 | -3 | -1
CC(C)CC(NC(=O)c1ccc(Cl)cc1)C(=O)OCC(=O)c1ccc2c(c1)NC(=O)CO2 (configuration not stated) | 1 | -4 | 73* | -6
Cc1ccc(/C(N)=N/OC(=O)c2ccc3ccccc3c2)cc1 | . | . | 90* | .
CCC(=O)OCC(=O)N=c1sccn1Cc1ccc(C)cc1 | . | . | 4 | .
OCCNCCOc1ccccc1-c1ccccc1 | 1.1 | -9 | -9 | 9
CCC1(C)Cc2c(sc3[nH]c(=S)[nH]c(=S)c23)CO1 (configuration not stated) | . | . | -9 | .
COc1ccc(C(=O)NNC(=S)NC(=O)/C=C/c2cccs2)cc1 | 0.5 | 49 | 54* | .
Cc1ccc(O)c(/C=N/NC(=O)c2[nH]ncc2Br)c1 | 0.3 | 74* | -6 | 8
CC(C)[C@H](NC(=O)c1ccccc1)C(=O)OCC(=O)NCCc1ccc(F)cc1 | 1.1 | -6 | -7 | 30
O=c1c(=NNc2ccccc2Cl)c(=O)c2ccccc12 | 0.2 | 80* | 77* | 17
O=C(CSc1ncnc2ccccc12)c1ccco1 | 0.2 | 81* | -1 | 34
CCOC(=O)C(=NC(C)CC)NNc1ccc(Br)cc1 (configuration not stated) | 1.1 | -7 | 0 | 16
N/C(=N\OC(=O)c1ccccc1)c1cccnc1 | 0.1 | 92* | 2 | 5
Cc1csc(NC(=O)c2cncc(Br)c2)n1 | 0.5 | 50* | 18 | 22
